Rows were chosen to be rich in hits. Some 2.9% of all compounds tested hit in one or more screens of this group.
SENP8 block-1 = inhibitors of human SENP8 protease; purified SENP8, Z-RLRGG-aminoluciferin cleavage, luminescence; inhibition, % at 10 µM; 330,000 tested, 1.2% active; AID 2540; in the data active = inhibition above about 50%
Target sequence (Q96LD8 whole entry, looked up): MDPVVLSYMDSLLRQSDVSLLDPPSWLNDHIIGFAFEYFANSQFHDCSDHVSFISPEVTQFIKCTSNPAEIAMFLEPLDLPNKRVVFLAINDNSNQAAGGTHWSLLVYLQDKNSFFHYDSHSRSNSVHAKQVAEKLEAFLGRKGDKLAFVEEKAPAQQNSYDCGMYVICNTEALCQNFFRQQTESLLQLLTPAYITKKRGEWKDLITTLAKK
SENP7 block = SENP7 protease inhibition | Q9BQF6 | recombinant SENP7, Z-RLRGG-aminoluciferin luminescence, 40 min | inhibition, % at 5 µM | 330,000 tested, 1.5% active;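 active = inhibition above about 50% at the single test dose, limit read from the data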;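 note: plate controls were DMSO with enzyme for no effect and no enzyme buffer wells for full effect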
Target sequence (Q9BQF6 706-1050 limits assumed): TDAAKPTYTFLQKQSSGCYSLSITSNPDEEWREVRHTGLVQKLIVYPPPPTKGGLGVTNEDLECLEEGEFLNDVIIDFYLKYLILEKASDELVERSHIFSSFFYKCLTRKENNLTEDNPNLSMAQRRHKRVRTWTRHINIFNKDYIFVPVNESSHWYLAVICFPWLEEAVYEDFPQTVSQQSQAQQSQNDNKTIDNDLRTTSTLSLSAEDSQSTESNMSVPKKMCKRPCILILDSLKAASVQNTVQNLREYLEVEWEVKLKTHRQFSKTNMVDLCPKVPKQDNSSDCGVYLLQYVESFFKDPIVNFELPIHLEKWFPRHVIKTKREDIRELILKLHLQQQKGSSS
SENP1 inh = blocks the human SENP1 SUMO protease catalytic domain; inhibition, % at 10 µM; Q9P0U3; 360,000 tested, 0.21% active; AID 624204; recombinant SENP1 catalytic domain, CyPet-SUMO1-YPet FRET cleavage;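 active = inhibition at least 30% at 10 µM, raw YFP signal under a set limit, fluorescence ratio 0.5 to 1.5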;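 note: 0% = enzyme with DMSO and 100% = no enzyme wells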
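Compound: 10 µM single point, 0.5% DMSO; Test system: hSENP1 catalytic domain, recombinant; Timing: 50 min reaction at room temperature; Technique: FRET, CFP and YFP emission; Control set: no-enzyme wells low, DMSO-plus-enzyme wells high control.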
SENP8 block-2 = inhibitors of human SENP8 protease | Q96LD8 | 360,000 tested, 0.64% active | recombinant SENP8, Nedd8 substrate fluorescence | inhibition, % at 20 µM; in the data active = inhibition mostly above about 40%, no sharp cut-off; inactive = mostly below about 27%
HSP90 refold inh = inhibitors of HSP90 luciferase refolding in rabbit reticulocyte lysate | luciferase refolding luminescence, 3 h | inhibition, % at 5.6 µM | 290,000 tested, 0.91% active;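 active = inhibition above the screen-wide mean plus 3 SD, computed separately per campaign, cut at about 16% in these data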;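 note: 0% = DMSO wells and 100% = 60 µM geldanamycin wells; inhibitors lower the luminescence because luciferase stays unfolded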
SENP6 block = blocks the human protease SENP6; AID 2599; Recombinant SENP6 catalytic domain, aminoluciferin luminescence; Q9GZR1; 330,000 tested, 1.8% active; inhibition, % at 10 µM;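 active = inhibition above about 50% at the single tested dose, limit read from the data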;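 note: plate controls were DMSO wells with enzyme for no effect and DMSO wells lacking enzyme for full effect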
SENP8 confirm = human SENP8 inhibition, confirmed; shares compounds with SENP7 block; inhibition, % at 12.5 µM; AID 488912; Recombinant SENP8, Z-RLRGG-aminoluciferin luminescence, 60 min; 6,200 tested, 40% active;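 active = mean inhibition across replicates above about 50%, limit read from the data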
SENP6 conf = confirmation of human SENP6 protease inhibitors. shares compounds with SENP7 block. recombinant SENP6, Z-RLRGG-aminoluciferin luminescence. inhibition, % at 12.5 µM. 6,200 tested, 58% active
SENP7 conf = human SENP7 inhibition, confirmed. recombinant SENP7, Z-RLRGG-aminoluciferin luminescence, 40 min. inhibition, % at 12.5 µM. shares compounds with SENP7 block. 6,200 tested, 69% active
Casp3 SENP sel = inhibits human caspase-3 in SENP selectivity test; shares compounds with SENP7 block; purified caspase-3, Z-DEVD-aminoluciferin luminescence, 60 min; inhibition, % at 12.5 µM; 6,200 tested, 60% active;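 active = mean inhibition above about 50%, limit read from the data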;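 note: plate controls were enzyme with DMSO for no effect and wells without caspase-3 for full effect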
SENP luc ctr = counter-screen for SENP inhibitors: luminescence interference | shares compounds with SENP7 block | Pre-incubated SENP8/Z-RLRGG-aminoluciferin, luciferase luminescence interference | inhibition, % at 12.5 µM | 6,200 tested, 39% active;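 active = mean inhibition above about 50% when retested at one dose, limit read from the data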;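 note: plate controls were DMSO wells with completed reaction for no effect and substrate without enzyme for full effect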
Active calls of the source: *; i = inactive; / = no result shown.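 Rule for the calls, unless noted: active = mean inhibition above about 50% in the one-dose retest (limit read from the data); inactive = the rest.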

SMILES	SENP8 block-1	SENP7 block	SENP1 inh	SENP8 block-2	HSP90 refold inh	SENP6 block	SENP8 confirm	SENP6 conf	SENP7 conf	Casp3 SENP sel	SENP luc ctr
Clc1ccc(OCc2nc(-c3ccccn3)no2)c(Br)c1	91*	90*	3	6	7	95*	82*	95*	99*	86*	75*
Cc1cc(=O)oc2cc(OCC(=O)Nc3nccs3)ccc12	26	29	1	-83	6	42	/	/	/	/	/
O=C(O)c1ccc(COc2ccccc2[N+](=O)[O-])o1	15	30	1	15	-4	57*	46	35	71*	11	50*
O=C1NC(=O)/C(=C\c2ccc(Br)o2)S1	36	2	4	-32	2	55*	56*	51*	62*	52*	46
CSc1ccc(C2C(C(=O)c3ccco3)=C(O)C(=O)N2c2nnc(SC)s2)cc1 (stereo not drawn)	43	10	27	-75	7	75*	17	15	0	5	19
Cn1cccc1/C=C1\SC(=S)N(NC(=O)c2ccccc2)C1=O	/	/	-81	32	-2	/	/	/	/	/	/
COCCNC(=O)c1c(N)n(CCCn2ccnc2)c2nc3ccccc3nc12	28	67*	-20	-318	5	89*	4	9	10	4	-2
O=C(CCCN1C(=O)/C(=C/c2ccc3c(c2)OCO3)SC1=S)Nc1cccc(C(=O)O)c1	76*	48	-4	10	4	82*	60*	82*	90*	63*	46
CCC(=O)Nc1ccc(NC(=O)CSc2nnnn2Cc2ccccc2)cc1C	7	-1	0	-1	3	-3	/	/	/	/	/
COc1cc(SC)ccc1C(=O)Nc1ccc(C)cc1C	61*	70*	1	8	0	75*	20	26	24	39	6
Cc1ncsc1C(=O)Nc1nc2c(s1)CCCC2	92*	99*	1	-41	1	96*	52*	98*	103*	98*	53*
CCNC(=O)NC(=O)COC(=O)c1ccccc1SCC(=O)NC(=O)NCC	93*	93*	-133	-472	6	95*	96*	96*	102*	98*	85*
Cn1cccc1C(=O)/C(C#N)=C/c1ccc(F)cc1	-1	0	14	10	3	15	/	/	/	/	/
Cc1ccc(OCCCC(=O)NNC(=O)c2ccccn2)cc1	4	-1	1	19	/	-2	/	/	/	/	/
Cc1nc2cc(-c3ccc(Br)cc3)[nH]n2c(=O)c1Cl	75*	27	-2	-3	-2	82*	0	2	3	11	10
O=C(Nc1nc2c(s1)CCCC2)c1ccc(Br)s1	44	53*	1	-43	4	60*	9	49	86*	44	49
Cc1ccc(C)c(-c2nc3cc(N)ccc3o2)c1	30	17	-60	-413	1	55*	27	27	69*	26	50*
CC(NC(=O)COC(=O)C1CCCCC1)c1ccccc1 (stereo not drawn)	0	2	5	10	/	-4	/	/	/	/	/
Cc1ccc(-c2ccc(C(=O)O)c(C)n2)cc1	-1	-4	0	10	1	14	/	/	/	/	/
c1ccc(-c2nc(-c3ccncc3)no2)cc1	58*	80*	2	18	-3	82*	-30	-1	50	32	-2
N/C(=N/OCC(=O)Nc1cccc2ccccc12)c1nonc1N	-7	7	-3	3	1	-8	/	/	/	/	/
COc1ccc(C(=O)Nc2ccc3c(c2)OCCO3)cc1[N+](=O)[O-]	-2	8	0	19	2	14	/	/	/	/	/
CCOc1ccc(-c2nc3ccccc3c(=O)o2)cc1	22	73*	1	-184	-3	7	28	36	46	34	38
CC(=O)c1cc(C(=O)Nc2ccc3ccccc3c2)c(C)o1	-10	1	-25	-16	4	-6	/	/	/	/	/
O=[N+]([O-])c1ccc(Cl)c(S(=O)(=O)Nc2cccc(-c3ccc(N4CCCC4)nn3)c2)c1	86*	42	2	7	/	92*	47	91*	98*	86*	13
SMILES	SENP8 block-1	SENP7 block	SENP1 inh	SENP8 block-2	HSP90 refold inh	SENP6 block	SENP8 confirm	SENP6 conf	SENP7 conf	Casp3 SENP sel	SENP luc ctr
Cc1cc(O)c(C(C)C)cc1N=Cc1ccc(N(C)C)cc1	/	/	2	38	/	/	/	/	/	/	/
Cc1ccc(NC(=O)c2noc3c2CCCCC3)cc1C	9	62*	3	11	10	44	14	13	27	18	9
O=C(CNC(=O)c1ccc(Br)o1)NNC(=O)c1ccc(Br)cc1	-13	-8	2	10	/	-20	/	/	/	/	/
CCOC(=O)C1=C(C)NC(=O)NC1c1ccc(OC)c(Cl)c1 (stereo not drawn)	-8	-5	1	9	5	-16	/	/	/	/	/
CCOc1ncccc1C(=O)Nc1ccc2nc(C)sc2c1	2	6	-15	-1	0	-8	/	/	/	/	/
Cc1ccccc1N1C(=O)CC(N(O)c2ccccc2)C1=O (stereo not drawn)	0	0	2	13	1	-3	/	/	/	/	/
O=c1cc(-c2ccc(O)cc2)oc2ccc3ccccc3c12	98*	99*	25	-199	/	97*	97*	100*	103*	99*	83*
COc1ccc(/C(C)=N/Nc2nncc3ccccc23)cc1	46	75*	2	23	0	46	2	6	10	18	-4
Cc1ccc2c(c1)[C@H]1[C@H](CO2)[C@H](c2ccccc2)[C@]2(C)C(=O)N(C)CC(=O)N12	/	/	4	-4	/	/	/	/	/	/	/
Cc1cc(C(=O)Nc2nnc(C(F)(F)F)s2)cs1	65*	58*	1	-15	2	76*	66*	68*	86*	84*	36
CN(C)c1ccc(-c2csc(C(C)(O)c3ccc(F)c(F)c3)n2)cc1 (stereo not drawn)	/	/	1	-16	/	/	/	/	/	/	/
COC(=O)C1CC(O)C(O)C(O)C1 (stereo not drawn)	/	/	2	-178	/	/	/	/	/	/	/
CCCn1c(N)c(N(CCOC)C(=O)c2cccc(S(=O)(=O)N3CCCc4ccccc43)c2)c(=O)[nH]c1=O	-3	-6	-2	4	/	-3	/	/	/	/	/
